Sampled rows, rich in hits. Any-hit rate of the full collection: about 2.8%.
ABHD4 inh: inhibitors of mouse ABHD4; Q8VD66; purified mABHD4, FP-Rh probe fluorescence polarization; inhibition, % at 8.92 µM; hit rate 0.54% among 370,000;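 active = inhibition exceeding the mean over every tested compound plus 3 SD, cut at about 30% in these data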
Target sequence (Q8VD66 whole entry, looked up): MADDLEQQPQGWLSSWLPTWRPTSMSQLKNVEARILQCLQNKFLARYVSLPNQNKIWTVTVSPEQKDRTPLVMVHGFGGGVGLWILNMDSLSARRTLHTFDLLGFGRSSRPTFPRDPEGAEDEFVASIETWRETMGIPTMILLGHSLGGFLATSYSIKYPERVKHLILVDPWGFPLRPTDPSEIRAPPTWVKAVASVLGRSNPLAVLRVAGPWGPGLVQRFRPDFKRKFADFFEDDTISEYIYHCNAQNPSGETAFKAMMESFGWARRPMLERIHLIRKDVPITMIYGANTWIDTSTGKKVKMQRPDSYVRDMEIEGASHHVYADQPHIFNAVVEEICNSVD
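Assay system: mouse ABHD4 enzyme, wild type / Also added: fluorescent activity-based probe FP-Rh / Doses: single nominal dose of 8.92 µM, 0.89% DMSO final / Timing: 45 min compound pre-incubation plus 60 min probe step, 25 °C / Signal: FP readout, ex 525 nm / em 598 nm / Control set: S159A mutant/DMSO as 100%, compound-well median as 0%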
PAFAH1B2 inh: PAFAH1B2 (human) inhibition; P68402; recombinant PAFAH1B2, FP-rhodamine activity probe, fluorescence polarization; inhibition, % at 3.39 µM; hit rate 1.2% among 340,000;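 active = inhibition above the mean of all tested compounds plus 3 SD, cut at about 24% in these data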
Target sequence (P68402 whole entry, looked up): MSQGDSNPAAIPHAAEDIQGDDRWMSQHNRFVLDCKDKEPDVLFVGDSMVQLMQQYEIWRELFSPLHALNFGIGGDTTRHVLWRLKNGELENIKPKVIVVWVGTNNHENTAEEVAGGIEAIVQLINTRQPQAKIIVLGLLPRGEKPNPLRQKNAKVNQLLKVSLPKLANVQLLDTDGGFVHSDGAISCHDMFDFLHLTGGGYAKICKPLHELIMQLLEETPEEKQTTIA
PAFAH1B3 FP inh: blocks human PAF acetylhydrolase 1B catalytic subunit 3. AID 492972. recombinant PAFAH1B3, FP-rhodamine probe, fluorescence polarization. hit rate 0.28% among 340,000. inhibition, % at 3.39 µM. Q15102;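 active = inhibition above the screen-wide average of all tested compounds plus 3 SD, cut at about 25% in these data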
PAFAH2 FP inh: inhibitors of human PAFAH2; Q99487; recombinant PAFAH2, FP-rhodamine activity probe, fluorescence polarization; inhibition, % at 3.39 µM; hit rate 0.99% among 340,000;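 active = inhibition above the mean over all tested compounds plus 3 SD, cut at about 30% in these data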;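 also: inhibitors block probe labeling of enzyme so polarization drops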
pPAFAH FP inh: pPAFAH (human) enzyme inhibition; hit rate 1.5% among 330,000; inhibition, % at 3.39 µM; recombinant pPAFAH, FP-rhodamine probe fluorescence polarization; Q13093;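 active = inhibition above the mean inhibition across the screen plus 3 SD, cut at about 25% in these data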;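 also: inhibitors block binding of the rhodamine activity-based probe so polarization drops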
HTRA1 inh: inhibitors of human serine peptidase HTRA1 | Q92743 | recombinant HTRA1, FP-rhodamine activity-based probe, fluorescence polarization | inhibition, % at 5.96 µM | hit rate 0.5% among 340,000 | AID 504803; in the data active = inhibition above about 36%
mABHD4 conf: ABHD4 (mouse) inhibition, FP confirmation | purified mABHD4, FP-Rh probe fluorescence polarization | hit rate 55% among 1,800 | shares compounds with ABHD4 inh | inhibition, % at 8.92 µM;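 active = mean inhibition across replicates above the hit cutoff set in the primary screen, cut at about 30% in these data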
Hits are given with their value; - = inactive; . = not tested or not shown; + = active, no number.

SMILES	ABHD4 inh	PAFAH1B2 inh	PAFAH1B3 FP inh	PAFAH2 FP inh	pPAFAH FP inh	HTRA1 inh	mABHD4 conf
Clc1ccc(/C=N/c2c(-c3ccco3)nc3ccccn23)cc1	40.9	-	-	-	-	-	-
CN(c1ccccc1)c1ccc(/C=C(/CCC(=O)O)c2nc3ccccc3s2)cc1[N+](=O)[O-]	46.4	93.7	-	40.6	.	-	56.0
CSc1ccc(CNc2ccc(Cl)cc2)cc1	+	-	-	-	-	-	-
COC(=O)[C@]12C[C@H](CC(=O)N3CCCC3)C(=O)N(CCC3=CCCCC3)C1=C[C@H](C1CCCC1)O[C@@H]2C	-	.	.	.	.	.	.
CC(=NNc1ccc2ccccc2n1)c1ccccn1	-	.	.	.	.	.	.
CCOC(=O)N1CCC(=NNc2nc3ccccc3s2)CC1	38.4	-	-	-	-	-	-
CSc1ccc(C(c2c(C(=O)O)[nH]c3ccccc23)c2c(C(=O)O)[nH]c3ccccc23)cc1	46	62	-	-	29	-	61
CSc1nnc(-c2ccco2)c(-c2ccco2)n1	39.9	-	-	-	30.7	-	46.2
CC(C)(C)c1ccc(C2/C(=C(\O)c3ccc4c(c3)OCCO4)C(=O)C(=O)N2CCCN2CCOCC2)cc1 (stereo unspecified)	-	-	-	-	-	-	.
O=C(Nc1cccc(Br)c1)OC1CC2CC1[C@H]1CCCCN1C2 (stereo partly specified)	-	.	.	.	.	.	.
COC(=O)c1c(NS(=O)(=O)c2ccc3ccccc3c2)sc2c1CCCC2	-	-	-	-	-	-	.
O=C(COC(=O)/C=C/c1ccc(OC(F)F)cc1)NC(=O)NC1CCCCC1	-	-	-	-	-	-	.
COc1ccc(NC(=S)Nc2ccc3nc(C)c(C)nc3c2)cc1	-	-	-	-	-	-	.
O=S1(=O)c2ccccc2N=NN1Cc1ccc(Cl)cc1	46	-	-	-	-	-	54
COc1ccc(Cn2ccc3ccc(-c4ccc5ccn(C(=O)c6ccc(C)cc6)c5c4)cc32)cc1	-	.	.	.	.	.	.
CCC(=O)NCCn1c(C)cc2ccccc21	.	-	-	-	-	-	.
O=C1C(=O)N(Cc2ccc(-c3ccc(F)nc3)cc2)c2ccc(OC(F)(F)F)cc21	-	.	.	.	.	.	.
Cc1cc(N/N=C/c2c[nH]c3ccccc23)c2ccccc2n1	-	-	-	-	-	-	.
O=c1cc(-c2ccccc2)oc2cccc(O)c12	-	-	-	-	.	-	.
CCCCCn1c(CN2CCN(C)CC2)nc2c1c(=O)n(C)c(=O)n2C	30.0	-	-	-	-	-	-
COc1cc(NC(=O)COC(=O)/C=C/c2c(C)nn(C3CCS(=O)(=O)C3)c2Cl)cc(OC)c1OC (stereo unspecified)	-	-	-	-	-	-	.
Nc1ccc2nc3c(=O)n(C4CCCCC4)c(=O)[nH]c3nc2c1	43	-	-	-	26	-	41
Nc1ccc2nc3c(=O)n(CCc4ccccc4)c(=O)[nH]c3nc2c1	40	.	.	.	-	.	30
COc1ccccc1N(O)C1CC(=O)N(c2ccc(Br)cc2)C1=O (stereo unspecified)	34.4	-	-	-	-	-	-
CS(=O)(=O)c1ccc(C(=O)Nc2nc(-c3ccco3)c(-c3ccco3)s2)cc1	39.7	-	-	-	.	-	-
SMILES	ABHD4 inh	PAFAH1B2 inh	PAFAH1B3 FP inh	PAFAH2 FP inh	pPAFAH FP inh	HTRA1 inh	mABHD4 conf
Cc1ccc2c(c1)C1CS(=O)(=O)N(Cc3ccccc3)CN1C2 (stereo unspecified)	-	.	.	.	.	.	.
CCSC(=O)N=Nc1ccc(O)cc1	32.9	-	-	-	.	-	-
COc1ccc(C2NCCc3c2[nH]c2ccccc32)cc1CSc1nc2ccccc2s1 (stereo unspecified)	29.7	-	-	-	-	-	34.0
CCOC(=O)[C@@]12CN(C(=O)OC(C)(C)C)CC=C1N(Cc1ccc(OC)cc1)C(=O)[C@H]2CC(=O)N1CCN(C(=O)c2ccco2)CC1	-	.	.	.	.	.	.
CCN(CC)c1ccc(Nc2nc(-c3cccnc3)cs2)cc1	29.7	-	-	-	-	-	35.1
CN(CCC#N)c1ccc(/C=C(\C#N)c2ccccn2)cc1	89	-	-	-	-	-	-
O=C1C(=O)N(Cc2ccc(-c3ccc(Cl)nc3)cc2)c2ccc(OC(F)(F)F)cc21	-	.	.	.	.	.	.
O=S(=O)(N=C1C=CC(=NS(=O)(=O)c2ccccc2)c2ccccc21)c1ccccc1	64	.	.	.	.	-	76
COc1ccc(C2=NN(c3ccc(C(=O)O)cc3)C(c3ccc(OC)c(OC)c3)C2)cc1 (stereo unspecified)	69	-	-	-	27	-	78
COC(=O)c1ccc(OCC(=O)NC2CCCCCC2)cc1	-	-	-	-	-	-	.
F[B-](F)(F)c1cnc2ccccc2c1	31.1	-	-	-	.	-	-
O=C(O)CC/C(=C\c1ccc(N2CCCC2)c([N+](=O)[O-])c1)c1nc2ccccc2s1	45.8	102.6	-	-	-	-	50.5
Oc1ccc(C=NNc2nc3ccccc3s2)c(O)c1	42.5	-	-	-	.	-	35.9
Cc1ccc(CNC(=O)O[C@H]2CC[C@@]34CCCN3C(=O)CCC[C@H]4C2)cc1	-	.	.	.	.	.	.
CCOC(=O)N1CCN(C(=O)C[C@@H]2C(=O)N3CCCC4=C3[C@@]2(C(=O)OC)CCCC4)CC1	-	.	.	.	.	.	.
CN(/N=C/c1ccccc1Cl)c1ncc(Cl)cc1C(F)(F)F	-	-	-	-	-	-	.
CC1(C)CC(=O)C(C=Nc2ccncc2)=C(O)C1	-	-	-	-	-	-	.
COc1cc(NS(=O)(=O)c2ccc(Nc3nc(-c4ccccn4)cs3)cc2)nc(OC)n1	35.1	-	-	-	-	-	31.3
CCOC(=O)c1c(C)oc2ccc(OC(=O)N3CCOCC3)cc12	40	-	-	-	-	-	40
Oc1ccc(/C=N/NC(=S)Nc2cccnc2)c(O)c1O	41	-	-	-	.	-	68
Cc1cc(-c2n[nH]c(=S)n2CC(C)C)cs1	31.9	-	-	-	-	-	-
O=C(Nc1ccccc1)Nc1c(-c2ccccc2)nc2ncccn12	-	.	.	.	.	.	.
O=[N+]([O-])c1ccc(Nc2ccccc2)c2nonc12	-	-	-	-	-	-	.
Cc1ccc(NC(=O)COC(=O)c2cc(-c3cccs3)nn2-c2ccccc2)cc1[N+](=O)[O-]	-	-	-	-	-	-	.
COc1ccc(C2Nc3ccccc3C(=O)N2Cc2ccccc2)cc1COc1ccc(NC(C)=O)cc1 (stereo unspecified)	-	.	.	.	.	.	.
CCOc1cc(Br)cc(C(c2c(C(=O)O)[nH]c3ccccc23)c2c(C(=O)O)[nH]c3ccccc23)c1O	61	79	-	-	-	-	68
O=C(/C(=N/O)c1ccccc1)c1ccccc1	-	-	-	-	.	-	.
CCCCCn1c(CN2CCN(C(=O)OCC)CC2)nc2c1c(=O)n(C)c(=O)n2C	-	-	-	-	-	-	.
Oc1cccc(Nc2ccccc2)c1	-	-	-	-	-	-	.
Nc1ccc2cc3ccc(N)cc3nc2c1	32.0	.	.	.	.	.	-

Assay outcomes deposited in PubChem by The Scripps Research Institute Molecular Screening Center.
